Test results as given in ChEMBL document CHEMBL3124924, “Bifunctional ethyl 2-amino-4-methylthiazole-5-carboxylate derivatives: synthesis and in vitro biological evaluation as antimicrobial and anticancer agents” (2014).
In brackets after ≈: the same amount, converted by molar mass. Activity calls are given as the source filed them. No cut-off for these calls is given here.

Assays:
Candida albicans = test: Antifungal activity against Candida albicans ATCC 10231 assessed as growth inhibition at 1 mg/mL after 48 hrs by agar-cup diffusion method; type: functional; details: ATCC 10231, 48 h, read-out: DIZ
Procedure, shortened: (§1)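 Agar-cup diffusion: 1 mL of 6 h broth culture seeded per 100 mL molten sterile agar at 45 °C and poured into plates. 8 mm cups cut, each filled with 0.1 mL of 1 mg/mL test solution. Incubated 37 °C for 24 h, 48 h for C. albicans. DMSO control per organism. Inhibition zone diameter in mm, mean of three measurements.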

Escherichia coli [1] = test: Antibacterial activity against Escherichia coli ATCC 25922 assessed as growth inhibition at 1 mg/mL after 24 hrs by agar-cup diffusion method; type: functional; details: ATCC 25922, 24 h, read-out: DIZ; procedure, shortened: as §1
Bacillus spizizenii [2] = test: Antibacterial activity against Bacillus subtilis ATCC 6633 assessed as growth inhibition at 1 mg/mL after 24 hrs by agar-cup diffusion method; type: functional; details: ATCC 6633, 24 h, read-out: DIZ; procedure, shortened: as §1
U-251 = test: Cytotoxicity against human U251 cells assessed as growth inhibition at 10 uM after 48 hrs by SRB assay; type: functional; details: U-251, 48 h, read-out: GI
Procedure, shortened: (§2)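 NCI-60 one-dose primary screen run by the NCI Drug Evaluation Branch across the full 60-line panel. Single high-dose treatment with 48 h continuous drug exposure. Cell growth estimated by sulforhodamine B protein staining. Results given as percent growth of treated cells and expressed as percentage growth inhibition.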

SNB-75 = test: Cytotoxicity against human SNB75 cells assessed as growth inhibition at 10 uM after 48 hrs by SRB assay; type: functional; details: SNB-75, 48 h, read-out: GI; procedure, shortened: as §2
UACC-62 = test: Cytotoxicity against human UACC62 cells assessed as growth inhibition at 10 uM after 48 hrs by SRB assay; type: functional; details: UACC-62, 48 h, read-out: GI; procedure, shortened: as §2
SK-MEL-5 = test: Cytotoxicity against human SK-MEL-5 cells assessed as growth inhibition at 10 uM after 48 hrs by SRB assay; type: functional; details: SK-MEL-5, 48 h, read-out: GI; procedure, shortened: as §2
SK-MEL-2 = test: Cytotoxicity against human SK-MEL-2 cells assessed as growth inhibition at 10 uM after 48 hrs by SRB assay; type: functional; details: SK-MEL-2, 48 h, read-out: GI; procedure, shortened: as §2
[3] = Cytotoxicity against human UO31 cells assessed as growth inhibition at 10 uM after 48 hrs by SRB assay; type: functional; details: UO-31, 48 h, read-out: GI; procedure, shortened: as §2
SN12C = test: Cytotoxicity against human SN12C cells assessed as growth inhibition at 10 uM after 48 hrs by SRB assay; type: functional; details: read-out: GI; procedure, shortened: as §2
CCRF-CEM = test: Cytotoxicity against human CCRF-CEM cells assessed as growth inhibition at 10 uM after 48 hrs by SRB assay; type: functional; details: read-out: GI; procedure, shortened: as §2
T47D = test: Cytotoxicity against human T47D cells assessed as growth inhibition at 10 uM after 48 hrs by SRB assay; type: functional; details: read-out: GI; procedure, shortened: as §2
MDA-MB-468 = test: Cytotoxicity against human MDA-MB-468 cells assessed as growth inhibition at 10 uM after 48 hrs by SRB assay; type: functional; details: MDA-MB-468, 48 h, read-out: GI; procedure, shortened: as §2
[4] = Cytotoxicity against human NCI-ADR-RES cells assessed as growth inhibition at 10 uM after 48 hrs by SRB assay; type: functional; details: read-out: GI; procedure, shortened: as §2
MCF7 = test: Cytotoxicity against human MCF7 cells assessed as growth inhibition at 10 uM after 48 hrs by SRB assay; type: functional; details: MCF7, 48 h, read-out: GI; procedure, shortened: as §2
SW-620 = test: Cytotoxicity against human SW620 cells assessed as growth inhibition at 10 uM after 48 hrs by SRB assay; type: functional; details: SW-620, 48 h, read-out: GI; procedure, shortened: as §2
HT-29 = test: Cytotoxicity against human HT-29 cells assessed as growth inhibition at 10 uM after 48 hrs by SRB assay; type: functional; details: HT-29, 48 h, read-out: GI; procedure, shortened: as §2
HCT-15 = test: Cytotoxicity against human HCT15 cells assessed as growth inhibition at 10 uM after 48 hrs by SRB assay; type: functional; details: HCT-15, 48 h, read-out: GI; procedure, shortened: as §2
HCT-116 = test: Cytotoxicity against human HCT116 cells assessed as growth inhibition at 10 uM after 48 hrs by SRB assay; type: functional; details: HCT-116, 48 h, read-out: GI; procedure, shortened: as §2
HCC 2998 = test: Cytotoxicity against human HCC2998 cells assessed as growth inhibition at 10 uM after 48 hrs by SRB assay; type: functional; details: HCC 2998, 48 h, read-out: GI; procedure, shortened: as §2
NCI-H522 = test: Cytotoxicity against human NCI-H522 cells assessed as growth inhibition at 10 uM after 48 hrs by SRB assay; type: functional; details: NCI-H522, 48 h, read-out: GI; procedure, shortened: as §2
NCI-H322M = test: Cytotoxicity against human NCI-H322M cells assessed as growth inhibition at 10 uM after 48 hrs by SRB assay; type: functional; details: read-out: GI; procedure, shortened: as §2
HOP-92 = test: Cytotoxicity against human HOP92 cells assessed as growth inhibition at 10 uM after 48 hrs by SRB assay; type: functional; details: HOP-92, 48 h, read-out: GI; procedure, shortened: as §2
Aspergillus niger = test: Antifungal activity against Aspergillus niger assessed as growth inhibition at 1 mg/mL after 24 hrs by agar-cup diffusion method; type: functional, organism-based; procedure, shortened: as §1
Pseudomonas aeruginosa [5] = test: Bactericidal activity against Pseudomonas aeruginosa ATCC 27853 after 18 hrs; type: functional; details: ATCC 27853, 18 h
Procedure, shortened: (§3)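 Continuation of the broth-dilution MIC test. A loopful from each tube without visible growth spread on a quarter of a Mueller-Hinton agar plate and incubated 18 h. Lowest concentration giving no growth on subculture taken as the MBC.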

Escherichia coli [6] = test: Bactericidal activity against Escherichia coli ATCC 25922 after 18 hrs; type: functional; details: ATCC 25922, 18 h; procedure, shortened: as §3
Escherichia coli [7] = test: Antibacterial activity against Escherichia coli ATCC 25922 assessed as growth inhibition after 48 hrs by two-fold serial dilution assay; type: functional; details: ATCC 25922, 48 h
Procedure, shortened: (§4)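 Twofold serial broth dilution run on compounds giving inhibition zones of 13 mm or more. Organisms pre-grown in suitable broth at 37 °C, 24 h for bacteria and 48 h for fungi. Dilution series 200, 100, 50, 25, 12.5, 6.25. Each 5 mL tube inoculated with 0.1 mL and incubated 37 °C for 48 h. Tubes scored for presence or absence of growth.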

Bacillus spizizenii [8] = test: Bactericidal activity against Bacillus subtilis ATCC 6633 after 18 hrs; type: functional; details: ATCC 6633, 18 h; procedure, shortened: as §3
Bacillus spizizenii [9] = test: Antibacterial activity against Bacillus subtilis ATCC 6633 assessed as growth inhibition after 48 hrs by two-fold serial dilution assay; type: functional; details: ATCC 6633, 48 h; procedure, shortened: as §4
Staphylococcus aureus [10] = test: Bactericidal activity against Staphylococcus aureus ATCC 6538 after 18 hrs; type: functional; details: ATCC 6538, 18 h; procedure, shortened: as §3
Staphylococcus aureus [11] = test: Antibacterial activity against Staphylococcus aureus ATCC 6538 assessed as growth inhibition at 1 mg/mL after 24 hrs by agar-cup diffusion method; type: functional; details: ATCC 6538, 24 h, read-out: DIZ; procedure, shortened: as §1
Pseudomonas aeruginosa [12] = test: Antibacterial activity against Pseudomonas aeruginosa ATCC 27853 assessed as growth inhibition at 1 mg/mL after 24 hrs by agar-cup diffusion method; type: functional; details: ATCC 27853, 24 h, read-out: DIZ; procedure, shortened: as §1

Row | SMILES | zone of inhibition at 1000 µg/mL (Candida albicans) | zone of inhibition at 1000 µg/mL (Escherichia coli [1]) | zone of inhibition at 1000 µg/mL (Bacillus spizizenii [2]) | inhibition of growth at 10 µM (U-251) | inhibition of growth at 10 µM (SNB-75) | inhibition of growth at 10 µM (UACC-62) | inhibition of growth at 10 µM (SK-MEL-5) | inhibition of growth at 10 µM (SK-MEL-2) | inhibition of growth at 10 µM [3] | inhibition of growth at 10 µM (SN12C) | inhibition of growth at 10 µM (CCRF-CEM) | inhibition of growth at 10 µM (T47D) | inhibition of growth at 10 µM (MDA-MB-468) | inhibition of growth at 10 µM [4] | inhibition of growth at 10 µM (MCF7) | inhibition of growth at 10 µM (SW-620) | inhibition of growth at 10 µM (HT-29) | inhibition of growth at 10 µM (HCT-15) | inhibition of growth at 10 µM (HCT-116) | inhibition of growth at 10 µM (HCC 2998) | other results
1 | Cc1nc(NC(=O)Nc2ccccc2)sc1C(=O)NN | > 13 mm | > 13 mm | > 13 mm | < 10% | < 10% | 11.9% | 2.35% | 37.8% | 28% | < 10% | < 10% | < 10% | < 10% | 6.43% | 2.96% | < 10% | < 10% | 9.63% | 10.5% | 6.85% | inhibition of growth at 10 µM (NCI-H522): 63.4%; inhibition of growth at 10 µM (NCI-H322M): 22%; inhibition of growth at 10 µM (HOP-92): < 10%; growth inhibition (GI) (Aspergillus niger): inactive; MBC (Pseudomonas aeruginosa [5]): 100 µg/mL (≈ 343 µM); MBC (Escherichia coli [6]): 12.5 µg/mL (≈ 42.9 µM); MIC (Escherichia coli [7]): 12.5 µg/mL (≈ 42.9 µM); MBC (Bacillus spizizenii [8]): 25 µg/mL (≈ 85.8 µM); MIC (Bacillus spizizenii [9]): 25 µg/mL (≈ 85.8 µM); MBC (Staphylococcus aureus [10]): 12.5 µg/mL (≈ 42.9 µM); zone of inhibition at 1000 µg/mL (Staphylococcus aureus [11]): > 13 mm; zone of inhibition at 1000 µg/mL (Pseudomonas aeruginosa [12]): > 13 mm
2 | CCOC(=O)c1sc(NS(=O)(=O)c2ccccc2)nc1C | > 13 mm | > 13 mm | > 13 mm | < 10% | 3.91% | < 10% | < 10% | 97.5% | 13% | < 10% | < 10% | < 10% | < 10% | < 10% | < 10% | < 10% | < 10% | < 10% | 43.1% | 72.5% | inhibition of growth at 10 µM (NCI-H522): < 10%; inhibition of growth at 10 µM (NCI-H322M): < 10%; inhibition of growth at 10 µM (HOP-92): < 10%; growth inhibition (GI) (Aspergillus niger): inactive; MBC (Pseudomonas aeruginosa [5]): 200 µg/mL (≈ 613 µM); MBC (Escherichia coli [6]): 50 µg/mL (≈ 153 µM); MIC (Escherichia coli [7]): 50 µg/mL (≈ 153 µM); MBC (Bacillus spizizenii [8]): 100 µg/mL (≈ 306 µM); MIC (Bacillus spizizenii [9]): 100 µg/mL (≈ 306 µM); MBC (Staphylococcus aureus [10]): 25 µg/mL (≈ 76.6 µM); zone of inhibition at 1000 µg/mL (Staphylococcus aureus [11]): > 13 mm; zone of inhibition at 1000 µg/mL (Pseudomonas aeruginosa [12]): > 13 mm
3 | Cc1nc(N)sc1C(=O)Nc1ccc(F)cc1 | > 13 mm | > 13 mm | > 13 mm | 5.77% | 5.4% | 3.24% | 6.65% | 67.3% | 11.8% | 3.01% | < 10% | < 10% | 9.63% | 2.36% | 2.21% | < 10% | < 10% | < 10% | < 10% | 11.8% | inhibition of growth at 10 µM (NCI-H522): 9.55%; inhibition of growth at 10 µM (NCI-H322M): 2.56%; inhibition of growth at 10 µM (HOP-92): < 10%; growth inhibition (GI) (Aspergillus niger): inactive; MBC (Escherichia coli [6]): 100 µg/mL (≈ 398 µM); MIC (Escherichia coli [7]): 50 µg/mL (≈ 199 µM); MBC (Bacillus spizizenii [8]): 50 µg/mL (≈ 199 µM); MIC (Bacillus spizizenii [9]): 25 µg/mL (≈ 99.5 µM); MBC (Staphylococcus aureus [10]): 25 µg/mL (≈ 99.5 µM); zone of inhibition at 1000 µg/mL (Staphylococcus aureus [11]): > 13 mm; zone of inhibition at 1000 µg/mL (Pseudomonas aeruginosa [12]): > 13 mm
